Assay [1] deals with Pantothenate synthetase (Mycobacterium tuberculosis (strain ATCC 25618 / H37Rv)) (UniProt P9WIL5). Nature of the assay: Coupled enzyme confirmation of inhibitors against recombinant Mtb PanC (AID 375).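 Also: 0% = full reaction with vehicle and 100% = no enzyme background.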 The following applies: coupled enzyme assay; at 10 µM, stronger effect = higher value.
A short description of assay [2]: Her2 expression decrease, cell viability multiplex – SKBR3 breast tumor cells, AlphaScreen, ATP viability, primary screen (AID 461;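 active = Her2 level under about 52% in both replicate screens, with viability over 70% of control, limit read from the data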;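 as to Her2 level: lower value means less Her2 protein in the cells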;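 as to viability: percent of carrier control wells set as 100% viability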). The settings on record: SKBR3 Her2 protein level, 18-24 h, measured here: SKBR3 viability, ATP luminescence, at 10 µM.
The target in assay [3] is Receptor tyrosine-protein kinase erbB-2 (Homo sapiens) (UniProt P04626). The assay is described as above. The settings on record: 18-24 h, at 10 µM, stronger effect = lower value.
The nature of assay [4]: reduced viability of SK-BR-3 breast cancer cells – cell-based, 24 h, human, pilot screen (AID 572;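 active = viability at or below 10% of carrier control in both of two separate runs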;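 also: compound exposure lasted between 18 and 24 h rather than exactly 24 h; 100% = carrier-treated control wells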). The following applies: SK-BR-3 viability, CellTiter-Glo luminescence, at 10 µM, stronger effect = lower value. For orientation: In ATP-based viability assays light output follows the ATP content of the culture.
A short description of assay [5]: HUVEC growth inhibition – cell-based, human, primary screen (AID 575;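 active = viability at or below 30% in both replicate assays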;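 also: 100% = median of untreated cell wells with 0.1% DMSO on each plate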). The following applies: HUVEC proliferation, CellTiter-Glo luminescence, 72 h; at 10 µM; stronger effect = lower value. The method, boiled down:
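Test system – primary HUVEC, no more than 12 passages · Dosing – one dose, 10 µM final, 0.1% DMSO · Times – 72 h treatment at 37 °C · Measured by – ATP-based CellTiter-Glo luminescent read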

Assay [6] can be described thus: H69AR cell proliferation blockers – human, duplicate replicates, primary screen (AID 580;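 active = viability at or under a set limit in both replicates, limit being median viability minus 3 SD, cut at about 48% in these data, passing the limit was not always enough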;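 also: 100% = mean luminescence of untreated wells and 0% = no signal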). The following applies: H69AR lung tumor cells viability, ATP luminescence, 72 h; at 10 µM; stronger effect = lower value.
Assay [7] is described as follows: MRP1 drug-resistance reversers in H69AR cells – cell-based, doxorubicin co-treatment, pilot screen (AID 601;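 active = viability loss from added drug above about 55%, and viability with drug at most 40%, in both replicates, limit read from the data, passing the limit was not always enough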). The following applies: CellTiter-Glo, 72 h, at 10 µM; for differential viability (reversal): stronger effect = higher value.
Assay [8] in a line: yeast transport mutant growth inhibition pilot in 384-well plates, post-Golgi transport modulator project (AID 636; in the data active = inhibition above about 31%). The settings on record: absorbance 615 nm, about 18 h, stronger effect = higher value.
Assay [9] in a line: growth suppression of yeast trafficking mutant, preliminary HTS, modulators of trafficking downstream of Golgi apparatus project, 1536-format plate, OD 615 nm (AID 637; in the data active = inhibition above about 30%). The following applies: yeast transport mutant growth, absorbance 615 nm, 18 h; stronger effect = higher value.
Where [10] appears, read: H69AR cells + 2 uM doxorubicin, measured here: viability with 2 uM doxorubicin, stronger effect = lower value.
Setting [11] is: H69AR cells, compound alone cytotoxicity.

Calls of active or inactive are those of the source. Unless noted, no rule for the calls is given here.

From PubChem BioAssay come the findings set out here.

Sequence of Receptor tyrosine-protein kinase erbB-2 (Homo sapiens) (P04626 whole entry, looked up): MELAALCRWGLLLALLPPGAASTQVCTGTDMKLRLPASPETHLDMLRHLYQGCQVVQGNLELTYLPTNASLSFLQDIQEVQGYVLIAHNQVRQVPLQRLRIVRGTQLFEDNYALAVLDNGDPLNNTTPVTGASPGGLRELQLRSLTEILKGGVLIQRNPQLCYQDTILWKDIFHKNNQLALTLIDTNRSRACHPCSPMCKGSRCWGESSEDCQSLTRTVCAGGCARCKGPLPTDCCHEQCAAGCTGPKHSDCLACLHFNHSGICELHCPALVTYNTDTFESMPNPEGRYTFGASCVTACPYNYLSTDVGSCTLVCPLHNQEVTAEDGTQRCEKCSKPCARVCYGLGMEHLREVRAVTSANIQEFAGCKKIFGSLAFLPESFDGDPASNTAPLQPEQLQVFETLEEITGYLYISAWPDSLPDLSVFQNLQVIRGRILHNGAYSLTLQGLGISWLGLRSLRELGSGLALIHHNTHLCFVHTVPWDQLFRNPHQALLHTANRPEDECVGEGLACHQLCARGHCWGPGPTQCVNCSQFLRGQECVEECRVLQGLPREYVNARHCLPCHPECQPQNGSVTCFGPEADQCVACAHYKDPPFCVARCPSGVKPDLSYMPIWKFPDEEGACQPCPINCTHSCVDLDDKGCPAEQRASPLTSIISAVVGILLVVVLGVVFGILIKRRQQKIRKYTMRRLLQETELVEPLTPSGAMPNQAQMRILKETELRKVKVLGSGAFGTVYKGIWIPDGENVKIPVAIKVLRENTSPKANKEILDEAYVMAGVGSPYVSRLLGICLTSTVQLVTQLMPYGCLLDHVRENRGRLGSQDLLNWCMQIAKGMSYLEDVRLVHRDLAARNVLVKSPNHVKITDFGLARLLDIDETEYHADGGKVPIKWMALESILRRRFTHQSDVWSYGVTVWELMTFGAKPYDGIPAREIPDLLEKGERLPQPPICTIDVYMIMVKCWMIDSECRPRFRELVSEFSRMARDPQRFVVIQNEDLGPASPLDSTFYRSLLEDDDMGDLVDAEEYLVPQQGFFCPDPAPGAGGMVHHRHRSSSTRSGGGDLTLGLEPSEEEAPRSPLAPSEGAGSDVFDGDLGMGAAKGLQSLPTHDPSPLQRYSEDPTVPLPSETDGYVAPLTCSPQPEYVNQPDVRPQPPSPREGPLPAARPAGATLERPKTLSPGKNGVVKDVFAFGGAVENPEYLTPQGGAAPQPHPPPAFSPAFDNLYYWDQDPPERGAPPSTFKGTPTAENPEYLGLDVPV
Sequence of Pantothenate synthetase (Mycobacterium tuberculosis (strain ATCC 25618 / H37Rv)) (P9WIL5 whole entry, looked up): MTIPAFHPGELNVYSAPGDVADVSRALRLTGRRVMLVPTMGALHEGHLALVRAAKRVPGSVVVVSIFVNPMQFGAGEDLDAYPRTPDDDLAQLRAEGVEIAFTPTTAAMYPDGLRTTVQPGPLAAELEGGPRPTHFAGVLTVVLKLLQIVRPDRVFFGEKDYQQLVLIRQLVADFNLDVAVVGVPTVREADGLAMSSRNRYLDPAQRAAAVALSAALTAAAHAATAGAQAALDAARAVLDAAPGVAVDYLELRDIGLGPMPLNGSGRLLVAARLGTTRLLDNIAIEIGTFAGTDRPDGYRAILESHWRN

For orientation: inhibition means the relative decrease from the control value, in per cent. For orientation: viability means a read-out of living cells in per cent, often relative to untreated cells. For `C=CCn1c(O)c(C(C)=NCc2cccnc2)c(=O)[nH]c1=O`, the inhibition in assay [1] was 0% (inactive); in assay [8], -6.49% (inactive); in assay [9], -1.33% (inactive). In addition, the viability is 104% in assay [2]; 104% (inactive) in [4]; 88.1% (inactive) in [5]; 92.2% (inactive) in assay [6]; 87.4% in assay [7] (setting [10]); 92.2% in assay [7] (setting [11]). The Her2 level in [3] is 113% (inactive). Besides, in [7] (H69AR cells + 2 uM doxorubicin), the differential viability (reversal) was 4.8% (inactive).
On to `O=c1[nH]c(=O)n(CCc2ccc(F)cc2)c(O)c1C=NCCCn1ccnc1`, for which the inhibition is 0% (inactive) in assay [1], -4.8% (inactive) in assay [8] and 3.28% (inactive) in [9]. In addition, the viability in assay [2] is 114%; in assay [4] it was 114% (inactive); in [5], 99.5% (inactive); in assay [6] it was 102% (inactive); in [7] (setting [10]) it was 86.8%; in [7] (setting [11]) it was 102%. In addition, the Her2 level in assay [3] was 84% (inactive). The differential viability (reversal) in assay [7] (H69AR cells + 2 uM doxorubicin) was 15.3% (inactive).
Turning to `Cc1ccc(S(=O)(=O)Cc2ccc(C(=O)N3CCC4(CC3)OCCO4)o2)cc1`, the inhibition in assay [1] was 0% (inactive); in assay [8], 7.37% (inactive); in assay [9], -5.64% (inactive). Also, the viability was 75% in assay [2]; 75% (inactive) in assay [4]; 103% (inactive) in [5]; 90.6% (inactive) in assay [6]; 93.7% in [7] (setting [10]); 90.6% in [7] (setting [11]). Further, the Her2 level in assay [3] is 104% (inactive). Besides, the differential viability (reversal) in assay [7] (H69AR cells + 2 uM doxorubicin) was -3.13% (inactive).
For the compound `O=C1CC(N2CCC(n3c(=O)[nH]c4ccccc43)CC2)C(=O)N1c1ccc(F)cc1` (configuration not stated), the inhibition was 5% (inactive) in assay [1], -4.74% (inactive) in [8] and -6.5% (inactive) in assay [9]. Besides, the viability is 93.5% in assay [2]; 93.5% (inactive) in assay [4]; 80.7% (inactive) in assay [5]; 103% (inactive) in assay [6]; 100% in [7] (setting [10]); 103% in assay [7] (setting [11]). Further, the Her2 level in assay [3] was 67.5% (inactive). In [7] (H69AR cells + 2 uM doxorubicin), the differential viability (reversal) is 3.01% (inactive).
In the case of `CC(=NCCCO)c1c(O)n(Cc2ccccc2)c(=O)[nH]c1=O`, the results for the inhibition in [1], in assay [8] and in [9] were 0% (inactive), -4.61% (inactive) and 3.67% (inactive), respectively. The viability was 95% in assay [2]; 95% (inactive) in assay [4]; 98.6% (inactive) in assay [5]; 94.4% (inactive) in assay [6]; 90.2% in [7] (setting [10]); 94.4% in assay [7] (setting [11]). Moreover, the Her2 level in assay [3] is 94% (inactive). In addition, the differential viability (reversal) in [7] (H69AR cells + 2 uM doxorubicin) was 4.15% (inactive).
With `COC(=O)CC1(Cc2ccccc2)C(=O)NC(=O)NC1=O`, the inhibition in assay [1] is 0% (inactive); in assay [8], -5.07% (inactive); in [9] it was -0.98% (inactive). The viability in assay [2] was 92.5%; in assay [4], 92.5% (inactive); in assay [5] it was 86.8% (inactive); in [6], 102% (inactive); in assay [7] (setting [10]) it was 88.4%; in assay [7] (setting [11]) it was 102%. Further, the Her2 level in [3] is 96.5% (inactive). Besides, the differential viability (reversal) in [7] (H69AR cells + 2 uM doxorubicin) was 13.1% (inactive).
Take `Cc1ccc(C(=O)C2CN3CCC2CC3)cc1` (configuration not stated): the figures for the inhibition in assay [1], in assay [8] and in [9] were 0% (inactive), -4.55% (inactive) and 4.5% (inactive), respectively. The viability is 93% in assay [2]; 93% (inactive) in assay [4]; 94.3% (inactive) in [5]; 97.6% (inactive) in assay [6]; 93.3% in assay [7] (setting [10]); 97.6% in assay [7] (setting [11]). Moreover, the Her2 level in assay [3] is 91% (inactive). In assay [7] (H69AR cells + 2 uM doxorubicin), the differential viability (reversal) is 4.27% (inactive).
For the compound `CC(=O)N1CC(=O)Nc2ccc(Cl)cc2C1c1ccc(F)cc1` (configuration not stated), the values for the inhibition in assay [1], in assay [8] and in assay [9] were 0% (inactive), -3.29% (inactive) and -3.45% (inactive), respectively. Moreover, the viability in [2] is 92.5%; in [4], 92.5% (inactive); in [5], 88.5% (inactive); in assay [6], 97.5% (inactive); in assay [7] (setting [10]), 72%; in [7] (setting [11]) it was 97.5%. For the same compound, in assay [3], the Her2 level was 102% (inactive). Further, the differential viability (reversal) in assay [7] (H69AR cells + 2 uM doxorubicin) was 25.5% (inactive).
Take `CCOC(=O)C(O)(c1ccc(N(CC)C(=O)OC)cc1)C(F)(F)F` (configuration not stated): the inhibition in assay [1] is 0% (inactive); in [8] it was -5.53% (inactive); in [9] it was 5.74% (inactive). The viability is 99.5% in [2]; 99.5% (inactive) in [4]; 110% (inactive) in assay [5]; 109% (inactive) in [6]; 88.3% in assay [7] (setting [10]); 109% in assay [7] (setting [11]). Besides, in [3], the Her2 level is 105% (inactive). Moreover, in assay [7] (H69AR cells + 2 uM doxorubicin), the differential viability (reversal) is 20.5% (inactive).
For the compound `OCC12COC3c4ccccc4C(OC1)N32` (configuration not stated), the inhibition is 0% (inactive) in assay [1], -5.47% (inactive) in assay [8] and -5.81% (inactive) in [9]. For the same compound, the viability in assay [2] was 110%; in [4] it was 110% (inactive); in assay [5], 94% (inactive); in [6], 97.3% (inactive); in [7] (setting [10]), 92.7%; in [7] (setting [11]), 97.3%. Further, in assay [3], the Her2 level is 118% (inactive). For the same compound, the differential viability (reversal) in [7] (H69AR cells + 2 uM doxorubicin) was 4.61% (inactive).
As to `O=C(Cc1ccccc1)OC(COCc1ccccc1)CN1CCOCC1` (configuration not stated), the results for the inhibition in assay [1], in [8] and in [9] were 3% (inactive), -7.47% (inactive) and -0.98% (inactive), respectively. Moreover, the viability in [2] was 83%; in assay [4], 83% (inactive); in assay [5] it was 88.3% (inactive); in assay [6] it was 94.2% (inactive); in [7] (setting [10]), 89.4%; in assay [7] (setting [11]) it was 94.2%. Moreover, the Her2 level in assay [3] was 99% (inactive). In [7] (H69AR cells + 2 uM doxorubicin), the differential viability (reversal) was 4.79% (inactive).
For the compound `CCOc1c(P(=S)(N(C)C)N(C)C)c(C)nn1-c1ccccc1`, the inhibition was 1% (inactive) in assay [1], -2.24% (inactive) in [8] and -11% (inactive) in assay [9]. Further, the viability was 83% in assay [2]; 83% (inactive) in assay [4]; 98.6% (inactive) in [5]; 101% (inactive) in [6]; 84.1% in assay [7] (setting [10]); 101% in [7] (setting [11]). The Her2 level in assay [3] is 120% (inactive). For the same compound, the differential viability (reversal) in assay [7] (H69AR cells + 2 uM doxorubicin) is 17% (inactive).
